Screens from PubChem BioAssay.
Scp1 inh: inhibitors of human Scp-1 phosphatase; 340,000 tested, 0.88% active; inhibition, % at 20 µM; AID 493091; Recombinant Scp1, phosphopeptide, malachite green phosphate absorbance; Q9GZU7;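 active = inhibition above about 50% at 20 µM, limit read from the data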
Target sequence (Q9GZU7 76-261 limits assumed): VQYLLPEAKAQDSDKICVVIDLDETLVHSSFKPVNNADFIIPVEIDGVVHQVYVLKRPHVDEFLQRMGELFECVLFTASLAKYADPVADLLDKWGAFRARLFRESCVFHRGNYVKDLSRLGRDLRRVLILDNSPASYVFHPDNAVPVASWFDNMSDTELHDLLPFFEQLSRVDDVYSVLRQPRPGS
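Assay system: SCP-1 catalytic fragment, aa 76-261 | Buffer or medium: Tris acetate buffer pH 5.5 with MgCl2 and Tween-20 | Compound: One concentration, 20 µM, with 1.0% DMSO | Also added: Phospho 17-mer peptide substrate | Signal: Absorbance at 630 nm | Incubation: 45 min enzyme reaction at room temperature | Measure: % inhibition of SCP-1 phosphate liberation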
NadD block: blocks S. aureus nicotinate mononucleotide adenylyltransferase; inhibition, % at 20 µM; 360,000 tested, 0.78% active; purified NadD enzyme, colorimetric absorbance read-out; in the data active = inhibition above about 26%
DNMT1 block: DNMT1 (human) enzyme inhibition | P26358 | DNMT1 molecular beacon, Hinp1I cleavage, fluorescence | inhibition (reported as % activation of signal), % at 10 µM | 360,000 tested, 0.83% active | AID 588458; in the data active = inhibition above about 50%
LMPTP inh: blocks human LMPTP phosphatase; P24666; AID 651560; 360,000 tested, 0.22% active; recombinant LMPTP-A, OMFP fluorogenic substrate, fluorescence intensity; inhibition, % at 20 µM;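 active = compounds that cut the enzyme signal by at least half of the control window in the single-dose screen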
Target sequence (P24666 whole entry, looked up): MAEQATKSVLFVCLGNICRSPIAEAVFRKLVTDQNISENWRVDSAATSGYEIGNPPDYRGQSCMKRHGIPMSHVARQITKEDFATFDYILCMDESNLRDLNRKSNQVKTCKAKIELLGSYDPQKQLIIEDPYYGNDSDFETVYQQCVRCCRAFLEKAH
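Assay system: LMPTP-A, protein tyrosine phosphatase of low molecular weight / Medium: pH 6.0 Bis-Tris buffer with DTT and Triton X-100 / Schedule: 50 min enzyme reaction at room temperature, protected from light / Measured by: endpoint fluorescence intensity from OMFP dephosphorylation / Read-out basis: % inhibition relative to no-enzyme and uninhibited control wells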
SUMO1-SIM PPI: alters human SUMO1 binding to SIM partners; P63165; SUMO1 binding to a labelled peptide, TR-FRET, 1 h; inhibition, % at 20 µM; 360,000 tested, 0.33% active; AID 602429; in the data active = inhibition above about 37%
Target sequence (P63165 whole entry, looked up): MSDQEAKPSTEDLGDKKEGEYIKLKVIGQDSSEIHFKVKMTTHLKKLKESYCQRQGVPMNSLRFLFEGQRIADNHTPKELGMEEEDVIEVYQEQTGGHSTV
STEP block: blocks human striatal-enriched tyrosine phosphatase; inhibition, % at 20 µM; P54829; recombinant STEP, OMFP fluorogenic substrate, fluorescence; 360,000 tested, 0.25% active; AID 588621;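 active = inhibition at 20 µM, scaled per plate between control wells, above about 37%, limit read from the data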
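Material: STEP (striatal-enriched tyrosine phosphatase) enzyme, cell-free; Compound dosing: 20 µM single dose in 1% DMSO; Technique: fluorescence read at 480 nm ex / 540 nm em; Times: reaction 20 min, ambient temperature; Medium: 50 mM Bis-Tris pH 6.0 with 2.5 mM DTT and 0.005% Tween 20; Also added: OMFP at 25 µM.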
Scp-1 conf: confirmation of human Scp-1 phosphatase inhibitors; shares compounds with Scp1 inh; recombinant SCP-1 catalytic domain, phosphate release, malachite green absorbance; inhibition, % at 20 µM; 2,500 tested, 61% active
MG interference: colorimetric interference in Scp-1 counter-screen. shares compounds with Scp1 inh. Colorimetric interference counterscreen, malachite green absorbance 630 nm. apparent inhibition (interference), % at 20 µM. 2,500 tested, under 10 active. AID 540313;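 note: compounds added after enzyme reaction finished so only phosphate colour detection is probed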
Scp1 DSF: validation of human Scp-1 inhibitors by thermal shift binding; 1,500 tested, 25% active; thermal shift relative to vanadate control, % at 40 µM; shares compounds with Scp1 inh; Recombinant SCP1, Sypro Orange thermal shift Tm;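 active = substances whose mean melting-temperature shift, as a percentage of the reference inhibitor's shift, reaches about 5.3%, limit read from the data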
Each line names hits and unclear results; the compound was inactive in the other large screens (follow-up assays come after a bar, where shown); ! = a repeat was not active. The list is not random: actives were taken first. Their share in the collection is about 2.4%.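 Rule for the calls, unless noted: active = inhibition of at least 30% at 20 µM; inactive = the rest.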

O=C(Nc1ccc(Cl)c(C(=O)N2CCOCC2)c1)c1ccccc1	none
O=C(NCCN1CCOCC1)c1ccc(NS(=O)(=O)c2cccc([N+](=O)[O-])c2)cc1	none
CC(=O)Nc1ccc(S(=O)(=O)NCC(=O)NNC(=O)COc2ccccc2Cl)cc1	none | Scp-1 conf inactive | MG interference inactive
Cn1nc(-c2ccc(C(=O)Nc3ccc(F)cc3)cc2)c2ccccc2c1=O	Scp1 inh 59.6 | Scp-1 conf 41.5 | MG interference inactive | Scp1 DSF inactive
N#CC1=C(c2ccccc2)/C(=C/c2ccccc2)OC1=O	none
COCc1nnc(NS(=O)(=O)c2ccc(OC)cc2)s1	none
CCN(CC)C(=O)COc1ccc2oc(-c3ccco3)cc(=O)c2c1	Scp1 inh 74.3 | Scp-1 conf 49.4 | MG interference inactive | Scp1 DSF inactive
O=C(COC(=O)/C=C/c1ccc([N+](=O)[O-])cc1)NNC(=O)c1ccccc1	none
N=C1S/C(=C\c2ccco2)C(=O)N1c1ccc2c(c1)OCO2	Scp1 inh 79 | Scp-1 conf 46 | MG interference inactive | Scp1 DSF inactive
C=CCOCCN1C(=O)C2C3C=CC(C2C1=O)C1C2C(=O)N(CCOCC=C)C(=O)C2C31 (stereo not given)	Scp1 inh 60.8 | Scp-1 conf 71.8 | MG interference inactive | Scp1 DSF inactive
O=S(=O)(NCc1cccc(C(F)(F)F)c1)NCc1ccccc1F	none
COc1cc(OC)cc(C(=O)N[C@H](C(=O)OCC(=O)Nc2cccnc2Cl)C(C)C)c1	none
C[N+]12CCCCC1[C@@H](CO)CCC2 (stereo not given in full)	Scp1 inh 54.9 | Scp-1 conf inactive | MG interference inactive
CCCCNC(=O)c1nc(C2CCN(S(=O)(=O)c3cccc(C(F)(F)F)c3)CC2)oc1-c1cccc(C(F)(F)F)c1	none (no result: Scp1 inh)
COc1cc(-c2nnc(COC(=O)c3ccc(C)o3)o2)cc(OC)c1OC	Scp1 inh 59.0 | Scp-1 conf 47.2 | MG interference inactive | Scp1 DSF inactive
CCc1nnc(NC(=O)[C@@H](NC(=O)c2cc(OC)cc(OC)c2)C(C)C)s1	none
Cn1nc(CC(=O)NC2CCCCCC2)c2ccccc2c1=O	Scp1 inh 75.6 | Scp-1 conf inactive | MG interference inactive
Cc1ccc(C(=O)CSC2=C(C#N)C(c3ccco3)CC(=O)N2)c(C)c1 (stereo not given)	Scp1 inh 60.6, DNMT1 block 64.3 | Scp-1 conf 55.6 | MG interference inactive | Scp1 DSF inactive
N#CCSc1ncnc2sc3c(c12)CCC3	Scp1 inh 68 | Scp-1 conf inactive | MG interference inactive
CSc1ccc(NC(=O)C2(C)CCN2C(=O)C2(c3ccccc3)CC2)cc1 (stereo not given)	none (no result: Scp1 inh)
Cc1cc(C)n(CCCNC(=O)C2CC(=O)N(Cc3ccccc3)C2)n1 (stereo not given)	none | Scp-1 conf inactive | MG interference inactive
Cc1c(O)cc2c(c1O)C(=O)CC(c1ccc(O)cc1)O2 (stereo not given)	Scp1 inh 58 | Scp-1 conf 45 | MG interference inactive | Scp1 DSF 6.2
Cn1cc(Cl)c(C(=O)Nc2cccc(Cl)c2Cl)n1	Scp1 inh 72.0 | Scp-1 conf 75.8 | MG interference inactive | Scp1 DSF inactive
COc1cc([N+](=O)[O-])cc(/C=N/NC(=O)c2ccc(C)nc2)c1O	none
O=C(NNC(=O)c1ccc(Cl)s1)c1csc(N2CCOCC2)n1	none
